# Assay results collected from several papers.
# Compare with care: the assays were run in different laboratories.
# Target: Activated CDC42 kinase 1 (TNK2, Homo sapiens, UniProt Q07912)
Structure (SMILES),read-out,method,tested at,remaining binding [%]
O=C(NC[C@@H]1[C@H]2CN(C(=O)OCc3cc(C(F)(F)F)cc(C(F)(F)F)c3)C[C@@H]12)c1ccc2[nH]nnc2c1,cell-free assay,competition with immobilised ligand,1 µM,100
Cc1nc(Nc2ncc(C(=O)Nc3c(C)cccc3Cl)s2)cc(N2CCN(CCO)CC2)n1,cell-free assay,competition with immobilised ligand,0.1 µM,4
CN(C)c1ncc(F)c(-c2cnn3ncccc23)n1,binding,,1 µM,77
Cc1cnc(Nc2ccc(C(=O)N3CCC(N4CCCC4)CC3)cc2)nc1-c1cc2ccccc2s1,binding,competition with immobilised ligand,1 µM,10
O=C(Nc1c[nH]nc1C(=O)NC1CCNCC1)c1cc(F)cc(F)c1,binding,competition with immobilised ligand,1 µM,100
CCN(CC)Cc1cc(Nc2ccnc3cc(Cl)ccc23)ccc1O,cell-free assay,competition with immobilised ligand,0.1 µM,89
O=C(NS(=O)(=O)c1ccc(NCC2CCOCC2)c([N+](=O)[O-])c1)c1ccc(N2CCN(Cc3ccc(C(F)(F)F)cc3-c3ccc(Cl)cc3)CC2)cc1Oc1cnc2[nH]ccc2c1,cell-free assay,competition with immobilised ligand,1 µM,100
COc1cc2ncnc(Nc3ccc(F)c(Cl)c3)c2cc1OCCCN1CCOCC1,cell-free assay,competition with immobilised ligand,0.1 µM,100
C[C@H]1CCN(c2nccc(-c3cnn4ncccc34)n2)C1,binding,,1 µM,100
Cc1cc(C)c(-n2ccn3nc(-c4cccnc4)cc23)cc1NC(=O)c1cc(C#N)cc(S(F)(F)(F)(F)F)c1,cell-free assay,competition with immobilised ligand,0.1 µM,83.6
c1cncc(-c2cccc(Nc3nccc(NC4CCCCC4)n3)c2)c1,binding,competition with immobilised ligand,10 µM,43
COc1cnc(Nc2cccc(S(N)(=O)=O)c2)nc1N1CCN(c2ccccc2)CC1,binding,competition with immobilised ligand,1 µM,97
Cc1c(C(=O)O)cc(-c2ccc(C3CCNCC3)cc2)c2ccc(-c3ccc(C(F)(F)F)cc3)cc12,binding,competition with immobilised ligand,1 µM,100
Cc1c(-c2ccccc2)oc2c(C(=O)OCCN3CCCCC3)cccc2c1=O,cell-free assay,competition with immobilised ligand,0.1 µM,100
COc1ccnn2ncc(-c3ccnc(N(C)C)n3)c12,binding,,1 µM,100
Cc1c(NC(=O)c2cc(C(N)=O)nc3cc(F)ccc23)c(C(F)(F)F)nn1Cc1ccc(C#N)cc1,cell-free assay,competition with immobilised ligand,1 µM,71
CC1CCCN1c1nccc(-c2cnn3ncccc23)n1 (centres unmarked),binding,,1 µM,85
C[C@@H]1CN(c2cc(-c3n[nH]c4ccc(OC5(C)CC5)cc34)ncn2)C[C@H](C)O1,cell-free assay,competition with immobilised ligand,0.1 µM,79
c1cnn2ncc(-c3ccnc(N4CCC45COC5)n3)c2c1,binding,,1 µM,74
CS(=O)(=O)CCNCc1ccc(-c2ccc3ncnc(Nc4ccc(OCc5cccc(F)c5)c(Cl)c4)c3c2)o1,cell-free assay,competition with immobilised ligand,10 µM,93
Cn1nc(C(F)(F)F)cc1-c1cnc(N2CCc3cc(S(=O)(=O)Nc4c(F)cc(Cl)cc4F)cc(N4CCCC4=O)c32)nc1,cell-free assay,competition with immobilised ligand,1 µM,100
CNC(=O)c1cc(Oc2ccc(NC(=O)Nc3ccc(Cl)c(C(F)(F)F)c3)cc2)ccn1,cell-free assay,competition with immobilised ligand,0.1 µM,100
O=C(NCCCN1CCOCC1)c1ccc(Nc2ncc(Cl)c(-c3ccc(Cl)s3)n2)cc1,binding,competition with immobilised ligand,1 µM,53
